According to article PMC2766535 (Journal of separation science, 2009):

Target: human serum albumin (HSA) (Homo sapiens, UniProt P02768)
Experiment: frontal analysis, high-performance affinity chromatography on immobilized HSA
Assay type: binding
In short: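 Fatty-acid-free HSA immobilized by Schiff base on diol silica (40 (± 2) mg HSA/g silica), packed in a 5 cm × 2.1 mm i.d. column. A column without HSA corrected for non-specific binding. Test compound (0.5 µM to 30 µM) in pH 7.4, 0.067 M potassium phosphate was applied at 0.5 mL/min, 37°C, until plateau. Detection at 260 nm; mean breakthrough times were used.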

Sequence of human serum albumin (HSA) (P02768 25-609): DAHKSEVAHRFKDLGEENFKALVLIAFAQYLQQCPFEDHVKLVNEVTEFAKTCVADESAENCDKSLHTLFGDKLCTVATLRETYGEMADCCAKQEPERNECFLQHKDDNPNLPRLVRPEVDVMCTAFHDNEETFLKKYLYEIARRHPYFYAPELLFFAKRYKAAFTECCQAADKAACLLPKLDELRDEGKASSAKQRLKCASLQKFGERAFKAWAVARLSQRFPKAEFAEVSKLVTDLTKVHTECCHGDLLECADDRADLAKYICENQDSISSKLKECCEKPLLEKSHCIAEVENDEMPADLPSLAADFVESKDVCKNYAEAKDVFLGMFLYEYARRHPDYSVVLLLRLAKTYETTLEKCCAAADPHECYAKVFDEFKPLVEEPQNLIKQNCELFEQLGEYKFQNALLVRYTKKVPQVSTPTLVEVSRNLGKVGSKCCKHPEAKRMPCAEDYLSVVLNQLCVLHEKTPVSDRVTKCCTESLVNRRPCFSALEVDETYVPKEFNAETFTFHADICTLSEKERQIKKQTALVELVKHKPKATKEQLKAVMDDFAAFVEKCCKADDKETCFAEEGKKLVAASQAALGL

Row | Structure (SMILES) | Kd [µM]
1 | OCc1c[nH]c2ccccc12 [Indole-3-methanol] | 8.33
2 | Cc1c[nH]c2ccccc12 [3-Methylindole] | 18.9
3 | O=C(O)CCCc1c[nH]c2ccccc12 [Indole-3-butyric acid] | 1.03
4 | CC(=O)c1c[nH]c2ccccc12 [3-Acetylindole] | 12.8
5 | O=C(O)CCc1c[nH]c2ccccc12 [Indole-3-propionic acid] | 9.09
